{"source": "ChEMBL document CHEMBL1157401", "about": "“Anticancer activity of isoobtusilactone A from Cinnamomum kotoense: involvement of apoptosis, cell-cycle dysregulation, mitochondria regulation, and reactive oxygen species” (J Nat Prod, 2008)", "key": {"A549 [1]": {"system": "A549", "assay": "Antiproliferative activity against human A549 cells at 100 uM after 72 hrs by MTT assay", "format": "functional", "conditions": "A549, 72 h, values are per cent of control", "how_it_was_run": "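MTT proliferation: A549 grown in medium with 10% FBS to 70-80% confluence, then exposed to compound for 24, 48 or 72 h. MTT added for 3 h at 37 °C, formazan dissolved in 2-propanol, OD 570 nm with 650 nm reference. Expressed as percent of control at 24 h; mean ± SE.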"}, "A549 [2]": {"system": "A549", "assay": "Cytotoxicity against human A549 cells after 24 hrs by TB dye exclusion assay", "format": "functional, cell-based", "conditions": "A549, 24 h"}, "A549 [3]": {"system": "A549", "assay": "Cytotoxicity against human A549 cells after 48 hrs by TB dye exclusion assay", "format": "functional, cell-based", "conditions": "A549, 48 h"}, "A549 [4]": {"system": "A549", "assay": "Cytotoxicity against human A549 cells after 72 hrs by TB dye exclusion assay", "format": "functional, cell-based", "conditions": "A549, 72 h"}, "A549 [5]": {"system": "A549", "assay": "Cytotoxicity against human A549 cells after 24 hrs by MTT assay", "format": "functional, cell-based", "conditions": "A549, 24 h"}, "A549 [6]": {"system": "A549", "assay": "Cytotoxicity against human A549 cells after 48 hrs by MTT assay", "format": "functional, cell-based", "conditions": "A549, 48 h"}, "A549 [7]": {"system": "A549", "assay": "Cytotoxicity against human A549 cells after 72 hrs by MTT assay", "format": "functional, cell-based", "conditions": "A549, 72 h"}, "A549 [8]": {"system": "A549", "assay": "Cell cycle arrest in human A549 cells assessed as accumulation at G1 phase at 50 uM after 24 hrs", "format": "functional", "how_it_was_run": "(§1)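 Flow cytometry of cell cycle: A549 (5 × 10^5 per 60 mm dish) treated next day with 50 or 100 µM for 24, 48 or 72 h. Adherent and floating cells pooled, fixed in PBS-MeOH 1:2 at 4 °C for at least 18 h, then stained 30 min in the dark with PI 50 µg/mL plus RNase A 50 µg/mL. Sub-G1 taken as the subdiploid fraction; at least three runs.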"}, "A549 [9]": {"system": "A549", "assay": "Cell cycle arrest in human A549 cells assessed as accumulation at S phase at 50 uM after 24 hrs", "format": "functional", "how_it_was_run": "as §1"}, "A549 [10]": {"system": "A549", "assay": "Cell cycle arrest in human A549 cells assessed as accumulation at G2/M phase at 50 uM after 24 hrs", "format": "functional", "how_it_was_run": "as §1"}, "A549 [11]": {"system": "A549", "assay": "Cell cycle arrest in human A549 cells assessed as accumulation at subG1 phase at 50 uM after 24 hrs", "format": "functional", "how_it_was_run": "as §1"}, "A549 [12]": {"system": "A549", "assay": "Cell cycle arrest in human A549 cells assessed as accumulation at G1 phase at 50 uM after 48 hrs", "format": "functional", "how_it_was_run": "as §1"}, "A549 [13]": {"system": "A549", "assay": "Cell cycle arrest in human A549 cells assessed as accumulation at S phase at 50 uM after 48 hrs", "format": "functional", "how_it_was_run": "as §1"}, "A549 [14]": {"system": "A549", "assay": "Cell cycle arrest in human A549 cells assessed as accumulation at G2/M phase at 50 uM after 48 hrs", "format": "functional", "how_it_was_run": "as §1"}, "A549 [15]": {"system": "A549", "assay": "Cell cycle arrest in human A549 cells assessed as accumulation at subG1 phase at 50 uM after 48 hrs", "format": "functional", "how_it_was_run": "as §1"}, "A549 [16]": {"system": "A549", "assay": "Induction of apoptosis in human A549 cells assessed as PARP cleavage at 100 uM", "format": "functional, cell-based"}, "A549 [17]": {"system": "A549", "assay": "Cell cycle arrest in human A549 cells assessed as accumulation at G1 phase at 50 uM after 72 hrs", "format": "functional", "how_it_was_run": "as §1"}, "A549 [18]": {"system": "A549", "assay": "Cell cycle arrest in human A549 cells assessed as accumulation at S phase at 50 uM after 72 hrs", "format": "functional", "how_it_was_run": "as §1"}, "A549 [19]": {"system": "A549", "assay": "Cell cycle arrest in human A549 cells assessed as accumulation at G2/M phase at 50 uM after 72 hrs", "format": "functional", "how_it_was_run": "as §1"}, "A549 [20]": {"system": "A549", "assay": "Cell cycle arrest in human A549 cells assessed as accumulation at subG1 phase at 50 uM after 72 hrs", "format": "functional", "how_it_was_run": "as §1"}, "A549 [21]": {"system": "A549", "assay": "Cell cycle arrest in human A549 cells assessed as accumulation at G1 phase at 100 uM after 24 hrs", "format": "functional", "how_it_was_run": "as §1"}, "A549 [22]": {"system": "A549", "assay": "Cell cycle arrest in human A549 cells assessed as accumulation at S phase at 100 uM after 24 hrs", "format": "functional", "how_it_was_run": "as §1"}, "A549 [23]": {"system": "A549", "assay": "Cell cycle arrest in human A549 cells assessed as accumulation at G2/M phase at 100 uM after 24 hrs", "format": "functional", "how_it_was_run": "as §1"}, "A549 [24]": {"system": "A549", "assay": "Cell cycle arrest in human A549 cells assessed as accumulation at subG1 phase at 100 uM after 24 hrs", "format": "functional", "how_it_was_run": "as §1"}, "A549 [25]": {"system": "A549", "assay": "Cell cycle arrest in human A549 cells assessed as accumulation at G1 phase at 100 uM after 48 hrs", "format": "functional", "how_it_was_run": "as §1"}, "A549 [26]": {"system": "A549", "assay": "Cell cycle arrest in human A549 cells assessed as accumulation at S phase at 100 uM after 48 hrs", "format": "functional", "how_it_was_run": "as §1"}, "A549 [27]": {"system": "A549", "assay": "Cell cycle arrest in human A549 cells assessed as accumulation at G2/M phase at 100 uM after 48 hrs", "format": "functional", "how_it_was_run": "as §1"}}, "note": "Calls of active or inactive are those of the source. No cut-off for these calls is given here.", "data": [{"smiles": "C=C1OC(=O)/C(=C/CCCCCCCCCCCCC)[C@@H]1O", "note": "[ISOOBTUSILACTONE A]", "values": [{"measurement": "growth, % of control at 100 µM", "setting": "A549 [1]", "value": 2.75, "unit": "%"}, {"measurement": "IC50", "setting": "A549 [2]", "value": 4.17, "unit": "µM"}, {"measurement": "IC50", "setting": "A549 [3]", "value": 891, "unit": "nM"}, {"measurement": "IC50", "setting": "A549 [4]", "value": 724, "unit": "nM"}, {"measurement": "IC50", "setting": "A549 [5]", "value": 5.13, "unit": "µM"}, {"measurement": "IC50", "setting": "A549 [6]", "value": 1950, "unit": "nM"}, {"measurement": "IC50", "setting": "A549 [7]", "value": 1020, "unit": "nM"}, {"measurement": "Activity", "setting": "A549 [8]", "value": 51.93, "unit": "%"}, {"measurement": "Activity", "setting": "A549 [9]", "value": 30.81, "unit": "%"}, {"measurement": "Activity", "setting": "A549 [10]", "value": 17.26, "unit": "%"}, {"measurement": "Activity", "setting": "A549 [11]", "value": 16.69, "unit": "%"}, {"measurement": "Activity", "setting": "A549 [12]", "value": 37.37, "unit": "%"}, {"measurement": "Activity", "setting": "A549 [13]", "value": 46.72, "unit": "%"}, {"measurement": "Activity", "setting": "A549 [14]", "value": 15.91, "unit": "%"}, {"measurement": "Activity", "setting": "A549 [15]", "value": 36.73, "unit": "%"}, {"measurement": "Activity", "setting": "A549 [16]", "value": "Active"}, {"measurement": "Activity", "setting": "A549 [17]", "value": 38.62, "unit": "%"}, {"measurement": "Activity", "setting": "A549 [18]", "value": 47.74, "unit": "%"}, {"measurement": "Activity", "setting": "A549 [19]", "value": 13.64, "unit": "%"}, {"measurement": "Activity", "setting": "A549 [20]", "value": 54.08, "unit": "%"}, {"measurement": "Activity", "setting": "A549 [21]", "value": 42.88, "unit": "%"}, {"measurement": "Activity", "setting": "A549 [22]", "value": 38.95, "unit": "%"}, {"measurement": "Activity", "setting": "A549 [23]", "value": 18.18, "unit": "%"}, {"measurement": "Activity", "setting": "A549 [24]", "value": 25.63, "unit": "%"}, {"measurement": "Activity", "setting": "A549 [25]", "value": 43.08, "unit": "%"}, {"measurement": "Activity", "setting": "A549 [26]", "value": 41.33, "unit": "%"}, {"measurement": "Activity", "setting": "A549 [27]", "value": 15.59, "unit": "%"}]}]}
